pPAFAH inh: inhibitors of human plasma PAF acetylhydrolase (pPAFAH) | recombinant pPAFAH, FP-rhodamine probe fluorescence polarization | inhibition, % at 3.39 µM | actives 1.5% (n = 330,000) | AID 463082;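 active = inhibition above the mean inhibition across the screen plus 3 SD, cut at about 25% in these data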;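 also: inhibitors block binding of the rhodamine activity-based probe so polarization drops; 0% = enzyme with DMSO and 100% = wells lacking pPAFAH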
Target sequence (Q13093 whole entry, looked up): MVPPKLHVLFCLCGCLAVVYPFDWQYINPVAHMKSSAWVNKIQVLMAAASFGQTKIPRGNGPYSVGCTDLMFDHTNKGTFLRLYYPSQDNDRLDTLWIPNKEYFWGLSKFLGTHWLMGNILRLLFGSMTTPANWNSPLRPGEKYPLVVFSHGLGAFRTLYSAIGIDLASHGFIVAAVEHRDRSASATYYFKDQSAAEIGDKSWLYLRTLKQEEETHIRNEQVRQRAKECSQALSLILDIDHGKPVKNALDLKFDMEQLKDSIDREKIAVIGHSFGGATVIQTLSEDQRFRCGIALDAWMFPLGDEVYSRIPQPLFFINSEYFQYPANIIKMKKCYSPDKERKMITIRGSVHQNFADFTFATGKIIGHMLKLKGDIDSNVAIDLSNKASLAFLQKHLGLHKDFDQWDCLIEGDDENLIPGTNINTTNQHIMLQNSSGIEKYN
PAFAH1B2 inh: blocks human PAF acetylhydrolase 1b catalytic subunit 2. actives 1.2% (n = 340,000). AID 492953. recombinant PAFAH1B2, FP-rhodamine activity probe, fluorescence polarization. P68402. inhibition, % at 3.39 µM;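 active = inhibition above the mean of all tested compounds plus 3 SD, cut at about 24% in these data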;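 also: 0% = enzyme with DMSO and 100% = wells lacking PAFAH1B2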
VIM-2 inhibitor: inhibitors of Pseudomonas aeruginosa VIM-2 metallo-beta-lactamase. purified VIM-2, nitrocefin hydrolysis, epi-absorbance fluorescence. inhibition, % at 5.6 µM. actives 0.89% (n = 290,000);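 active = inhibition above the mean of all tested compounds plus 3 SD, cutoff set per screening run, cut at about 7.5% in these data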;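 also: red hydrolysis product quenches plate fluorescence so inhibitors raise well fluorescence; 0% = enzyme with DMSO and 100% = DMSO without enzyme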
IMP-1 inh: blocks Pseudomonas aeruginosa IMP-1 metallo-beta-lactamase; actives 0.45% (n = 290,000); inhibition, % at 5.6 µM; purified IMP-1, nitrocefin hydrolysis, epi-absorbance fluorescence;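 active = inhibition above the mean plus 3 SD of all compounds in the same screening run, cut at about 4.5% in these data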;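 also: 0% = IMP-1 with DMSO and 100% = DMSO wells lacking enzyme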
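Assay system: purified IMP-1; Quantity: IMP-1 0.2 nM before substrate addition; Medium: HEPES buffer pH 7.1 with ZnSO4 and Brij 35; Incubation: 15 min enzyme–compound preincubation, then 25 min nitrocefin reaction, 25 °C; Signal: fluorescence quenching readout, ex 480/em 530 nm; Controls: DMSO with and without IMP-1; Repeats: singlicate testing.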
PAFAH1B3 FP inh: blocks human PAF acetylhydrolase 1B catalytic subunit 3; inhibition, % at 3.39 µM; AID 492972; Q15102; recombinant PAFAH1B3, FP-rhodamine probe, fluorescence polarization; actives 0.28% (n = 340,000);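 active = inhibition above the screen-wide average of all tested compounds plus 3 SD, cut at about 25% in these data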;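 also: 0% = enzyme with DMSO only and 100% = wells lacking PAFAH1B3 protein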
Target sequence (Q15102 whole entry, looked up): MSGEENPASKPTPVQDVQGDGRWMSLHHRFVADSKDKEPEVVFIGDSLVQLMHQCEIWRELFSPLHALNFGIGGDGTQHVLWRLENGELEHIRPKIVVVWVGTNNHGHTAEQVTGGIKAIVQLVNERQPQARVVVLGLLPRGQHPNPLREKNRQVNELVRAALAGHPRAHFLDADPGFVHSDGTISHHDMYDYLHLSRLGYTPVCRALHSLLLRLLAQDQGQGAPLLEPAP
PAFAH2 FP inh: inhibitors of human PAFAH2; inhibition, % at 3.39 µM; Q99487; actives 0.99% (n = 340,000); recombinant PAFAH2, FP-rhodamine activity probe, fluorescence polarization;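 active = inhibition above the mean over all tested compounds plus 3 SD, cut at about 30% in these data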;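 also: inhibitors block probe labeling of enzyme so polarization drops; 0% = enzyme with DMSO and 100% = wells lacking PAFAH2 protein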
The depositor's hits bear a star; / = no result shown. Sampled rows, rich in hits. Any-hit rate of the full collection: about 3.6%.

SMILES | pPAFAH inh | PAFAH1B2 inh | VIM-2 inhibitor | IMP-1 inh | PAFAH1B3 FP inh | PAFAH2 FP inh
O=S(=O)(NCCc1cccs1)c1ccc(Br)cc1 | -1 | 25* | 1 | 5.5* | 2 | 6
Cc1ccccc1-c1nc(CS(=O)(=O)CC(=O)NCc2ccco2)c(C)o1 | 7 | 2 | -4 | -4 | 6 | -3
Cc1ccc(SCC(=O)Nc2cc([N+](=O)[O-])ccc2O)cc1 | 6 | 82* | -3 | -3 | 9 | 49*
COc1cc(CN2CCN(C(=O)c3cccc4ccccc34)CC2)cc(OC)c1O | 5 | -4 | -2 | -7 | 5 | 2
CC(C)(C)c1ccc(C(=O)NCCC(=O)NNC(=O)COc2ccccc2F)cc1 | 2 | 25* | / | / | 4 | -8
COc1ccc(OC)c(NC(=O)c2cc(S(=O)(=O)N3CCCC3)cn2C)c1 | -2 | 3 | -1 | -3 | 11 | 6
O=C1COc2ccc(C(=O)CSc3nnc(-c4cccs4)n3Cc3ccccc3)cc2N1 | 3 | 0 | 9.3* | -3 | 3 | 5
O=C(CSc1nccc(=O)[nH]1)Nc1cccc(S(=O)(=O)N2CCOCC2)c1 | 30* | 2 | 0 | -2 | 8 | 2
Nc1[nH]c(=O)nc(Nc2ccccc2)c1N=O | 0 | 7 | / | / | 8 | 2
COc1ccc2cc(C3=CCCC3(C)C(=O)O)ccc2c1 (configuration not stated) | / | 1 | / | / | -2 | -1
COc1ccc(NC(=O)CNc2cccc(S(=O)(=O)N3CCCCCC3)c2)c([N+](=O)[O-])c1 | 1 | 3 | / | / | 4 | -2
CCCOc1ccc(C(=O)O)cc1 | 1 | 10 | -2 | -3 | 5 | 6
COc1ccc(/C=N/Nc2ccc([N+](=O)[O-])cc2)cc1Cn1cc([N+](=O)[O-])cn1 | 4 | 4 | -1 | 4.6* | -8 | -3
O=C(O)CN1C(=O)C2C3CC(C2C1=O)C1C(c2ccccc2)c2sc(=O)[nH]c2SC31 (configuration not stated) | 2 | 72* | -4 | -3 | 5 | -8
Cc1nn(-c2ccccc2)c(C)c1NC(=O)COC(=O)CC(C)c1ccccc1 (configuration not stated) | 27* | 6 | / | / | 5 | 8
CCN1/C(=C/c2ccc3cc(C)ccc3[n+]2C)Sc2ccc3sccc3c21 | / | -8 | 2 | 18* | -3 | 0
CCCc1cc(C(=O)Nc2ccc(C#N)cc2)no1 | 10 | 4 | -3 | -2 | 6 | -11
O=C(NCc1ccncc1)C(=O)NCC1OCCN1S(=O)(=O)c1cc(F)ccc1F (configuration not stated) | 7 | 0 | -3 | -4 | -4 | -1
O=c1[nH]c(CN2CCN(S(=O)(=O)c3ccc(Cl)cc3)CC2)nc2cc(Cl)ccc12 | -8 | 24* | 0 | -2 | 4 | 1
N#CC1=C(N)NC(SCC(=O)c2ccc(Cl)cc2)=C(C#N)C12CCCC2 | 6 | 10 | -3 | -3 | 3 | 3
CC1CCN(Cc2cc(=O)oc3cc4c(cc23)CCCC4)CC1 | 4 | 6 | -1 | 0 | 1 | 2
Cc1nc(C)c(-c2csc(Nc3cccc(O)c3)n2)s1 | 15 | 10 | -1 | -4 | 8 | 21
COc1ccccc1C(=O)NC(=O)COC(=O)c1ccc(C)o1 | -2 | 4 | / | / | 11 | 6
COc1ccccc1CNc1ccc(N2CCCCC2)cc1 | 27* | 7 | -5 | -3 | 8 | 4
CC1=CC(=O)c2c(O)ccc(O)c2C1=O | 70* | / | 3 | 5.3* | / | /
SMILES | pPAFAH inh | PAFAH1B2 inh | VIM-2 inhibitor | IMP-1 inh | PAFAH1B3 FP inh | PAFAH2 FP inh
O=C(NCc1cccnc1)C(=O)Nc1nc(C23CC4CC(CC(C4)C2)C3)cs1 | 3 | 33* | -1 | -2 | 8 | 23
c1coc(-c2nnc(-c3ccco3)nn2)c1 | 32* | 18 | -3 | -4 | 19 | 32*
c1ccc(OCc2nn3c(Cn4cnc5ccccc54)nnc3s2)cc1 | 5 | 27* | 1 | -3 | 3 | 4
CCN(CC)S(=O)(=O)c1ccc(Cl)c(NC(=O)COC(=O)/C=C/c2cc(OC)c(OC)c(OC)c2)c1 | 10 | -1 | 0 | -4 | 3 | 13
Cc1ccc2nc3c(cc(C(N)=S)c(=N)n3CCCOC(C)C)c(=O)n2c1 | 9 | 3 | 7.9* | 3 | -3 | 9
COc1ccc(/C=C2\Oc3cc(OC(=O)N4CCOCC4)ccc3C2=O)cc1 | 27* | 5 | -4 | -2 | 7 | 12
CC[C@]12c3[nH]c4cc(-c5ccco5)ccc4c3CCN1C(=O)[C@@H](CC(=O)NCCC1=CCCCC1)C[C@@H]2C(=O)N1CCN(C(=O)c2ccco2)CC1 | 17 | 0 | / | / | 3 | -5
COC(=O)c1ccc(NC(=S)NNC(=O)c2ccccc2)cc1 | 3 | 0 | -2 | 0 | 9 | 8
Cc1ccc(NS(=O)(=O)c2cccc(C(=O)N/N=C/c3ccc4c(c3)OCCO4)c2)c(C)c1 | 32* | -14 | -6 | -3 | -34 | -60
Nc1cc2c(cc1Cl)N(Cc1ccccc1)C(=O)CO2 | 2 | 5 | / | / | 7 | -10
Cc1ccc(NS(=O)(=O)c2cc(C(=O)Nc3cccnc3)ccc2C)cc1 | / | 0 | -3 | -4 | 6 | -1
CC(=O)Nc1ccc(NC2=CC(=O)c3ccccc3C2=O)cc1 | 5 | 2 | -2 | -5 | 12 | 4
Cc1ccccc1OCC(=O)OCC(=O)NCCc1ccccc1 | 4 | 7 | / | / | 6 | 5
COC(=O)c1ccc(N(C(=O)c2ccco2)C(C(=O)NC2CCCC2)c2ccco2)cc1 (configuration not stated) | 1 | 3 | 3 | 4.5* | 1 | -4
CCC1=NN2C(=N)/C(=C\c3ccc(OCCOc4ccc(NC(C)=O)cc4)cc3)C(=O)N=C2S1 | 4 | 1 | 10* | -3 | 8 | 0
Cc1ccc(SCC(=O)Nc2cccc(C)c2)cc1 | 4 | 29* | -3 | -2 | 11 | -1
COCC(C)n1c(SCC(=O)NC(=O)Cc2ccccc2)nc2ccccc2c1=O (configuration not stated) | 9 | -3 | / | / | 1 | 2
Oc1ccc(N=Nc2ccc3c(c2)OCCO3)c(O)c1 | 1 | 0 | -5 | -5 | 3 | 5
CCOC(=O)c1sc2cc([N+](=O)[O-])cc(SCC(=O)OC)c2c1N | 25* | -2 | -2 | -4 | 5 | 4
c1ccc(CN2CCC3CC2c2cc(N4CCOCC4)ccc23)cc1 (configuration not stated) | / | 0 | / | / | 14 | 0
COc1ccc(N2C(=O)NC3CC2(C)Oc2ccc(Cl)cc23)cc1OC (configuration not stated) | 6 | 0 | -1 | -2 | 9 | 6
COC(=O)c1cc(OC)c(OC)cc1NC(=S)Nc1cccc(Cl)c1 | 3 | -2 | -4 | -3 | 2 | -3

Screening results as filed in PubChem BioAssay.
